INS-1E GSIS act = GLuc luminescence reporter in INS-1E cells, primary screen for activators of glucose-dependent secretion of insulin. 370,000 compounds, 0.61% hits. INS-1E GLuc reporter insulin secretion, 2-3 h. activation, % at 16.6 µM;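 active = lowest replicate activation of at least 40%, so every replicate reaches that level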;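 note: 0% = median of neutral control wells and 100% = median of IBMX positive control wells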
Env fusion inh = HIV envelope-mediated fusion inhibition. HeLa-JRFL Env/CEM21 cell fusion, luciferase. inhibition, % at 12.3 µM. 360,000 compounds, 1.1% hits;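 active = mean replicate inhibition score of at least 50 and every replicate individually at or above 50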;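 note: 0% = plate neutral controls and 100% = maraviroc near 300 nM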
rRNA inh HTS = inhibitors of bacterial rRNA selective over humanized ribosomes; GFP signal change (wild-type ribosome), % (no concentration beside the values); 350,000 compounds, 1.6% hits; AID 720706; E. coli WT GFP vs humanized-ribosome RFP mutants, fluorescence, 24 h; active compounds read low; DMSO median 0, no signal -100;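 active = significant combined selectivity score with lowered wild-type GFP, culture density cut under 30%, mutant RFP and density less affected; inactive = any of these conditions unmet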
miR-122 sensor = inhibitors of miR-122 in Huh7 cells | AID 602342 | 340,000 compounds, 0.3% hits | activation (reporter increase), % at 12.5 µM | Huh7 miR-122 Renilla luciferase sensor, 48 h; neutral wells = 0, positive control = 100;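 active = mean replicate activation score at least 90 and every replicate individually at or above 90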;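 note: higher luciferase means less miR-122 activity so hits act as miR-122 inhibitors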
Cneo AK release = causes C. neoformans cell lysis | adenylate kinase release luminescence, 4 h; normalised: neutral wells 0, clomiphene wells 100 | lysis activity, % at 15 µM | 360,000 compounds, 0.2% hits | AID 651654;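 active = mean lysis activity across replicates of at least 80%, whatever share of replicates individually reach that level; inactive = mean lysis activity below 80%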
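Test system: log-phase Cryptococcus neoformans yeast cells. Input: 5 × 10^6 yeast cells/mL. Medium: fresh YPD growth medium. Doses: single dose. Incubation: static 4 h at 37 °C with compound, 1 h detection. Measured by: luminescent adenylate kinase detection reagent. Read-out: signal increase indicating cell lysis. Benchmarks: Clomiphene.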
CFTR F508del cor = CFTR F508del correction in bronchial cells; CFBE cells, YFP halide quenching; stimulated with forskolin plus potentiator P3; % fluorescence drop versus neutral controls; activity (quench increase), % at 7.58 µM; 350,000 compounds, 0.36% hits; AID 720511;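 active = mean added fluorescence quench of at least 8% versus neutral control, with both replicates also reaching 8%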;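 note: cells transiently co-express mutant CFTR-F508del with the halide-sensitive YFP; corrector assay measuring rescue of mutant channel to the surface after 24 h compound exposure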
* = called active by the depositor; ! = not confirmed by another sample; [ ] = remark or other dose. Hits are enriched below; roughly 3.1% of the tested compounds scored in any of these assays.

CCN(CC)c1ccc(N=Cc2c(O)n(Cc3ccccc3)c(=O)[nH]c2=O)cc1 was read as INS-1E GSIS act 41*, Env fusion inh 1, miR-122 sensor -9 and Cneo AK release 1.
For OC[C@@H]1Nc2ccc(C#Cc3cccnc3)cc2[C@H]2NCC[C@@H]12 the results were INS-1E GSIS act 3 and rRNA inh HTS 14.
For CC1=C(N2CC2)C(=O)C(CO)=C(N2CC2)C1=O the results were INS-1E GSIS act 6, Env fusion inh 80*, rRNA inh HTS 28, miR-122 sensor -4 and CFTR F508del cor -4.
`CC(=NCc1ccc2c(c1)OCO2)c1c(O)n(C)c(=O)n(C)c1=O` gave Env fusion inh -43, miR-122 sensor 11 and Cneo AK release -3.
For O=C(c1cccc2ccccc12)C1CCCN(Cc2ccon2)C1 (stereo unspecified) the results were INS-1E GSIS act 40*, Env fusion inh 4, rRNA inh HTS -8, miR-122 sensor 0, Cneo AK release 1 and CFTR F508del cor 0.
Screening N#CC(C#N)=Cc1ccc(N2CCOCC2)cc1 returned INS-1E GSIS act 0, Env fusion inh -1, rRNA inh HTS 16, miR-122 sensor -1, Cneo AK release -2 and CFTR F508del cor -3.
`CCC(=NCc1ccc2c(c1)OCO2)c1c(O)n(C)c(=O)n(C)c1=O` gave Env fusion inh 77*, miR-122 sensor -12 and Cneo AK release 0.
Screening C[C@H]1CCC/C=C/[C@@H]2C[C@H](O)C[C@H]2[C@H](O)/C=C/C(=O)O1 returned Env fusion inh 94*!, miR-122 sensor -10, Cneo AK release -2 and CFTR F508del cor 16*!.
CC(=O)c1c(C)n(C2CCCCC2)c2ccc(O)cc12 was read as INS-1E GSIS act -6, Env fusion inh 62*, rRNA inh HTS 19 and CFTR F508del cor -4.
`CCN(CC)c1ccc(N=Cc2c(O)n(-c3ccccc3)c(=O)[nH]c2=O)cc1` gave Env fusion inh 0, rRNA inh HTS -7 and CFTR F508del cor 0.
Screening Fc1cccc(CN2CCN(c3ccc(Cl)cc3)CC2)c1 returned INS-1E GSIS act -5, Env fusion inh 7, rRNA inh HTS -14, miR-122 sensor 0, Cneo AK release -3 and CFTR F508del cor -4.
COc1cccc(N2CCN(Cc3ccc(Cl)cc3)CC2)c1 was read as INS-1E GSIS act -39, rRNA inh HTS -33*, miR-122 sensor -2, Cneo AK release -2 and CFTR F508del cor 2.
For O=C(Nc1cccc(OC(=O)N2CCCCC2)c1)N1CCCCC1 the results were miR-122 sensor 0 and Cneo AK release 3.
For COc1cccc(-c2ccc([C@@H]3[C@H]4CN(C(=O)Cc5ccncc5)CCCCN4[C@H]3CO)cc2)c1 the results were INS-1E GSIS act -4, rRNA inh HTS -3, miR-122 sensor 27[16.7 µM], Cneo AK release -2 and CFTR F508del cor -2.
For CCCN1[C@@H]2Cn3c(ccc(-c4cccc(OC)c4)c3=O)[C@H]1[C@@H](C(=O)OC)[C@@H]2CO the results were INS-1E GSIS act 10, rRNA inh HTS 2 and CFTR F508del cor 1.
Screening COc1ccccc1-n1c(Cc2ccccc2)nc2ccccc2c1=O returned INS-1E GSIS act -11, Env fusion inh -1, rRNA inh HTS -22*, miR-122 sensor 1, Cneo AK release -1 and CFTR F508del cor -2.
O=C(c1ccc(Cl)cc1)C1CCCN(Cc2ccc3nonc3c2)C1 (stereo unspecified) was read as INS-1E GSIS act -36, Env fusion inh 10, rRNA inh HTS -28*, miR-122 sensor 0, Cneo AK release 2 and CFTR F508del cor 0.
`O=C(Cc1ccccc1)N1CC2(C1)[C@H](c1ccccc1)[C@H](CO)N2Cc1cccc(F)c1` gave INS-1E GSIS act -31, rRNA inh HTS -8 and CFTR F508del cor 3.
`CC(=NC(C)c1ccccc1)c1c(O)[nH]c(=O)[nH]c1=O` (stereo unspecified) gave INS-1E GSIS act 104*, Env fusion inh -35, miR-122 sensor 1 and Cneo AK release 2.
For O=C1C=CC(=O)C2C1C1(Cl)C(Cl)=C(Cl)C2(Cl)C1(Cl)Cl (stereo unspecified) the results were INS-1E GSIS act 17, Env fusion inh 66*, rRNA inh HTS -59, miR-122 sensor -3, Cneo AK release 4 and CFTR F508del cor -2.
CCC(C)C(NC(=O)CCCNC(=O)CCC(=O)OC1O[C@H]2OC3(C)CC[C@H]4[C@H](C)CCC(C1C)C24OO3)C(=O)O (stereo partly specified) was read as INS-1E GSIS act 5, Env fusion inh 58*, rRNA inh HTS -14, miR-122 sensor -7, Cneo AK release -4 and CFTR F508del cor 5.
COc1cc([C@@H]2c3cc4c(cc3[C@@H](OC)[C@H]3COC(=O)[C@H]23)OCO4)cc(OC)c1O was read as INS-1E GSIS act -12, Env fusion inh -30, rRNA inh HTS -16, Cneo AK release 4 and CFTR F508del cor 9.3*.
O=C1CNC[C@@H]2[C@@H](c3ccc(Br)cc3)[C@H](CO)N12 was read as INS-1E GSIS act 12, rRNA inh HTS 4 and CFTR F508del cor -1.
CC(C)[N+](C)(CCC(C(N)=O)(c1ccccc1)c1ccccc1)C(C)C was read as INS-1E GSIS act 48*, Env fusion inh 29, rRNA inh HTS -5, miR-122 sensor 1, Cneo AK release -1 and CFTR F508del cor 4.
`O=C(Cc1cccnc1)N1CCCCN2[C@H](C1)[C@@H](c1ccc(C#CC3CC3)cc1)[C@@H]2CO` gave miR-122 sensor 4[16.7 µM], Cneo AK release 0 and CFTR F508del cor 0.
Screening COC(=O)[C@@H]1[C@@H](CO)[C@@H]2Cn3c(ccc(-c4cccc(OC)c4)c3=O)[C@H]1N2C(=O)c1ccccc1F returned INS-1E GSIS act 16, rRNA inh HTS -4, miR-122 sensor 9[16.7 µM], Cneo AK release 2 and CFTR F508del cor 2.
`CCOc1ccc2nc(N=Nc3c(O)[nH]c(=S)[nH]c3=O)sc2c1` gave INS-1E GSIS act 7, Env fusion inh -14, rRNA inh HTS -34* and CFTR F508del cor -2.
For O=C(O)c1cccc(N=Nc2c(O)[nH]c(=O)[nH]c2=O)c1 the results were INS-1E GSIS act 24, Env fusion inh -1, rRNA inh HTS 10, miR-122 sensor -2, Cneo AK release 3 and CFTR F508del cor 0.
`CCOc1ccc2nc(N=Nc3c(O)[nH]c(=O)[nH]c3=O)sc2c1` gave INS-1E GSIS act -23, Env fusion inh -28, rRNA inh HTS -20*, miR-122 sensor -5, Cneo AK release 3 and CFTR F508del cor 0.
`CC=Cc1ccc2n(c1=O)C[C@H]1[C@H](CO)[C@@H](C(=O)OC)[C@@H]2N1CC1CC1` (mixture of isomers) gave INS-1E GSIS act 20, rRNA inh HTS 2, miR-122 sensor 8[16.7 µM], Cneo AK release -4 and CFTR F508del cor 1.
`O=C(O)[C@@H]1[C@@H](CO)[C@@H]2Cn3c(ccc(-c4ccncc4)c3=O)[C@H]1N2C(=O)C1CCCC1` gave INS-1E GSIS act 16, rRNA inh HTS 4 and CFTR F508del cor -2.
